Assay outcomes as filed in PubChem BioAssay.
Hsp70 activator = Hsp70 transcriptional activation, primary screen; 0.04% of 200,000 active; AID 1203; HeLa Hsp70 promoter luciferase reporter, luminescence; scaled: vehicle 0, proteasome-inhibitor control 100%; activation, % at 10 µM;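 active means activation above the mean across all tested compounds plus 3 SD, cutoff set per campaign, cut at about 5.5% in these data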;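 further: 100% = MG132 at 30 µM as the positive control and 0% = DMSO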
Wee1 stabilizer = inhibitors of human Wee1 degradation | P30291 | HeLa Luc-Wee1K328M stability, luciferase luminescence; 100% = proteasome inhibitor MG132 effect | reporter increase, % at 5 µM | 1.2% of 220,000 active | AID 1321;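 active means activation above the mean of all tested compounds plus 3 SD, set per screening run, cut at about 8.8% in these data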;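 further: cells exposed to compound for 20 h before luminescence read; 0% = DMSO alone and 100% = MG132 at 30 µM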
Insulin prom up = MIN6 insulin promoter up-regulation; 0.3% of 190,000 active; z-score at 5 µM; MIN6 insulin promoter-GFP reporter, high-content imaging; stronger effect = higher value;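 active means z-score above 3 at 5 µM with at least 500 cells counted in the well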
Mdm2 ligase inh = Mdm2 E3 ligase (human) inhibition. Q00987. cell-based MDM2 ubiquitination luciferase reporter, 2 h; 0 = plate control, 100 = twice control, blank-subtracted. signal enhancement, % at 5 µM. 0.11% of 210,000 active;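 active means signal enhancement of 30% or more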;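 further: luminescence tracks abundance of the self-degrading MDM2-luciferase fusion protein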
Target sequence (Q00987 whole entry, looked up, the tested form may be a part): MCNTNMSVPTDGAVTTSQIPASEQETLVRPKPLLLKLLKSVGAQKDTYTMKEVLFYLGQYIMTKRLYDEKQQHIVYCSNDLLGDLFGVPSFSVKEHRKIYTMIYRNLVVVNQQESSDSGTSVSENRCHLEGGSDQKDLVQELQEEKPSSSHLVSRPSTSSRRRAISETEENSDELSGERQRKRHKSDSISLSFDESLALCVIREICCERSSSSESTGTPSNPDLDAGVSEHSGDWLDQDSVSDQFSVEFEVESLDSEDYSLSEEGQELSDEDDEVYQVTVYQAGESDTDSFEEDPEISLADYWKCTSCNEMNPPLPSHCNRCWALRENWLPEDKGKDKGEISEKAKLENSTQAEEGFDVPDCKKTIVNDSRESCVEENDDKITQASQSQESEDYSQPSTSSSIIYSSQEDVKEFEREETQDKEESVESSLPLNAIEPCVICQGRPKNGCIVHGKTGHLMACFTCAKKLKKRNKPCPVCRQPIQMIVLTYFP
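test system = mammalian cells stably expressing self-ubiquitinating, self-degrading MDM2 E3–luciferase fusion | quantity = 2000 cells/well | incubation = cell settling 4 h, compound treatment 2 h, both 37 °C | signal = luminescence with SteadyLite reagent, 15 min at room temperature | evaluation = % enhancement relative to plate controls after blank subtraction | benchmarks = plate controls and plate blanks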
RBBP9 inh = inhibitors of human serine hydrolase RBBP9; 0.2% of 220,000 active; O75884; inhibition, % at 7.94 µM; recombinant RBBP9, FP-Rh probe fluorescence polarization;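 active means inhibition above the campaign mean of all tested compounds plus 3 SD, cut at about 14% in these data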;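 further: plate controls were DMSO wells with RBBP9 for no effect and wells lacking RBBP9 protein for full effect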
Target sequence (O75884 whole entry, looked up): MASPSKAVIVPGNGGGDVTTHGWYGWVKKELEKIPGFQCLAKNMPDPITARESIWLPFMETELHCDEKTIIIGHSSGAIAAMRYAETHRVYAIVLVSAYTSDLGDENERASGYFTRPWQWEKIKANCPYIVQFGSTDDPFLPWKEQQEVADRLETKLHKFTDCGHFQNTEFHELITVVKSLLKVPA
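Measured by: FP readout at 525/598 nm; material: recombinant human RBBP9; also added: Serine-hydrolase probe FP-Rh, 375 nM pre-mixing; medium: Tris buffer pH 8.0, NaCl, Pluronic; replication: one well per compound; doses: one concentration, 7.94 µM nominal, 0.794% DMSO; timing: preincubation 30 min plus labeling 45 min at 25 °C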
INS promoter inh = TRM-6 insulin promoter activity inhibition | TRM-6 cells (human fetal islet line), insulin promoter-eGFP reporter, imaging; reporter expression induced with tamoxifen | inhibition, % at 2 µM | 0.9% of 130,000 active;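 active means inhibition above the mean plus 3 SD, with well images judged a real hit on visual review, cut at about 60% in these data, passing the limit was not always enough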
Wee1 stab conf = confirmation of human Wee1 degradation inhibitors | shares compounds with Wee1 stabilizer | HeLa Luc-Wee1K328M degradation, luminescence; vehicle 0%, proteasome-blocked wells 100% | activation, % at 5 µM | 4% of 1,100 active; in the data active means activation above about 8.9%
* = called active by the depositor; i = inactive; / = no result given. An excerpt weighted towards active compounds, which were near 2.2% of everything screened.

SMILES	Hsp70 activator	Wee1 stabilizer	Insulin prom up	Mdm2 ligase inh	RBBP9 inh	INS promoter inh	Wee1 stab conf
Cc1cccc(-n2c(=S)[nH]c3nc4c(cc3c2=O)COC(C)(C)C4)c1	/	17.6*	-0.7	-9.6	3.0	/	-1.0
O=C1CC(N2CCN(c3ncccn3)CC2)C(=O)N1CCc1ccccc1 (stereo not given)	0.1	6.1	0.37	-14.1	-1.1	-36.8	/
CC(=O)N1CCc2cc(N=NC3=C(O)CC(C)(C)CC3=O)ccc21	0.1	17.2*	-0.47	-16.2	-7.5	/	-1.1
CCOc1ccc(-c2cc(C(=O)NN3CCN(C)CC3)c3cc(Cl)ccc3n2)cc1	-0.4	11.0*	-0.14	-19.4	-4.6	/	1.3
CC1(c2ccccc2)NC(=O)N(CC(=O)NC(=O)NC2CCCC2)C1=O (stereo not given)	-0.2	-3.0	1.25	-18.9	-6.0	/	/
COc1ccc(-c2cc(N3C(=O)Nc4ccccc4N3O)n[nH]2)cc1	0.0	0.3	0.7	-10.8	-3.3	/	/
c1ccc(CCNc2ccccc2)cc1	/	/	0.57	/	/	/	/
CCCCN1CNC(=S)N(CCc2ccccc2)C1	-0.2	11.9*	-0.39	1.8	-7.2	/	2.8
NC(C(=O)O)C(c1ccccc1)C(F)F (stereo not given)	/	-0.9	0.57	-2.8	-0.7	/	/
CC(C)(C)OC(=O)C(Cl)(C(=O)OC(C)(C)C)c1ccc2nnnn2n1	-0.3	11.0*	0.23	-11.5	4.4	8.3	-0.2
CN(Cc1ccc(F)cc1)C(=O)COc1ccccc1-c1ccccc1	-0.3	-1.2	-0.24	-8.9	-5.1	/	/
CC(=C/c1ccccc1)/C=N/NC(=O)c1ccccn1	/	32.4*	/	-68.2	-12.0	/	-2.5
O=c1[nH]c2ccccc2nc1/C=C(\O)c1cccs1	0.1	15.7*	2.61	-16.9	-8.5	/	9.6*
COc1ccc(OC)c(-c2c3cc(O)c(=O)cc-3oc3cc(O)c(O)cc23)c1	-0.1	-0.3	-0.57	-11.2	-17.0	-149.3	/
COC(CNC(=O)c1cccnc1)OC	0.2	-0.1	0.09	0.6	5.1	/	/
O=C(NC1CCCCC1)C(c1ccc(O)c(O)c1)N(C(=O)Cn1nnc2ccccc21)c1cccc(O)c1 (stereo not given)	-0.1	1.7	0.66	-11.8	-5.2	/	/
C#CC(CC)(CC)NC(=O)NC1CCCCC1	-0.1	4.9	-0.19	-5.6	-5.5	/	/
O=S(=O)(c1ccc(S(=O)(=O)N(Cc2ccco2)Cc2ccccc2Cl)cc1)N1CCCC1	-0.1	26.9*	-1.26	-9.7	-11.6	21.1	2.0
COc1ccc(S(=O)(=O)N2CCC(C(=O)Nc3ccccc3C)CC2)c2cccnc12	-0.2	1.3	0.91	1.8	3.7	-48.6	/
O=C(Cc1cccs1)N(CC1CCCO1)C1(C(=O)NC2CCCC2)CCCCC1 (stereo not given)	-0.2	-0.7	0.32	-18.4	5.7	/	/
Cc1ccc(C#N)c(SCc2ccccc2F)n1	/	11.0*	0.18	-11.4	-14.3	/	2.8
NS(=O)(=O)c1ccc(NC(=O)COC(=O)CCc2ccccc2)cc1	/	0.0	-0.23	-17.3	-8.5	/	/
COc1ccc(NC(=O)/C=C2\SC(=O)NC2=O)cc1	0.5	15.2*	-0.16	-3.3	3.4	/	2.5
CC(O)C(NS(=O)(=O)c1ccc(Cl)cc1)C(=O)OCC(=O)Nc1cccnc1Cl (stereo not given)	-0.1	19.7*	0.25	-60.1	10.6	14.3	-1.3
O=S1(=O)N=C(Nc2ccc(O)cc2)c2ccccc21	-0.3	-0.7	-1.59	-12.0	-7.4	/	/
SMILES	Hsp70 activator	Wee1 stabilizer	Insulin prom up	Mdm2 ligase inh	RBBP9 inh	INS promoter inh	Wee1 stab conf
Cc1ccccc1C(=O)Nc1nc2n(n1)C(c1ccccc1)CC(=O)N2 (stereo not given)	-0.1	-1.2	-0.59	-14.8	0.9	13.8	/
COc1ccc(Nc2nc(N)nc(CSc3nccn3C)n2)cc1	0.3	11.7*	-0.04	-8.6	-9.9	/	1.3
CC(C)N1C(=O)CCN(C=O)c2ccccc21	0.0	-1.8	/	-6.9	-5.3	-17.6	/
NC(=O)COc1ccc2oc(-c3ccccc3)cc(=O)c2c1	-0.3	13.7*	-0.47	-90.0	-3.2	29.7	3.5
COc1ccccc1N1CCN(CC(O)COc2ccc3c(C)cc(=O)oc3c2)CC1 (stereo not given)	-0.1	16.7*	-0.88	-11.5	9.2	-252.0	-0.4
CC(C)CC(NC(N)=O)C(=O)NCc1ccccc1Cl (stereo not given)	-0.1	-1.8	1.31	-9.5	-1.1	/	/
COc1ccc(C)cc1NC(=O)C(OC(=O)CNC(=O)c1ccc(Br)cc1)c1ccccc1 (stereo not given)	-0.3	-2.2	-0.07	5.5	-7.2	-15.4	/
O=C(CNC(=O)c1ccncc1)N/N=C/c1ccc(O)cc1O	/	13.5*	-0.48	-13.9	3.2	/	2.1
Cc1cccc(C(=O)NC2=NCCS2)c1	0.0	33.0*	0	-21.9	-7.4	-28.6	1.4
CCc1nc(C)cc2c1sc1ccccc12	/	24.7*	-0.09	5.8	-0.5	/	0.8
CC(C)(C)c1cc(C(=O)NCc2cc(F)cc3c2OCOC3)n(Cc2ccccc2)n1	/	3.9	-1.41	-13.3	-2.5	/	/
CC(C)Nc1nc(NC(C)C)nc(N(C)N)n1	-0.3	-0.4	/	-27.6	2.2	43.5	/
O=[n+]1cc(-c2ccc(Cl)cc2)n([O-])c2c1CCC2	/	7.5	0.35	-8.7	-0.9	/	/
COc1cc2c(cc1OC)-c1cc(NC3CCCC3)nc(=O)n1CC2	-0.3	6.0	0.19	-15.7	4.1	-28.6	/
CCCc1ccc(C(=O)Cn2nc(C(=O)O)c3ccccc3c2=O)cc1	-0.4	11.4*	-0.42	-12.0	-3.0	5.0	2.5
Cc1cc(=O)oc2cc(OCC(O)CN3CCN(c4ccccc4)CC3)ccc12 (stereo not given)	0.1	-2.3	-0.38	-9.5	-5.0	-2.8	/
Cc1ccc(NC(=O)COC(=O)[C@H](C)N2C(=O)C3CC=CCC3C2=O)cc1S(=O)(=O)N(C)C (stereo not given in full)	-0.3	13.8*	-0.05	-17.8	2.2	-16.7	4.0
O=c1[nH]c2ccccc2nc1/C=C/c1ccc(O)cc1	-0.2	11.3*	0.46	-9.8	-8.2	/	6.2
O=C1N=C(N2CCCC2C(=O)O)S/C1=C\c1ccco1 (stereo not given)	-0.3	12.9*	0.46	-29.5	-5.7	/	2.6
CCOC(=O)CSc1nnc(CNC(=O)c2ccccc2OC)n1-c1ccc(OC)cc1	-0.3	12.0*	1.86	-3.8	-5.8	/	-4.0
Cc1cc2cc(CNC(=O)c3ccc(C)c([N+](=O)[O-])c3)ccc2[nH]1	-0.2	0.5	-0.19	/	-2.3	40.0	/
c1ccc2nc(N3CCOCC3)cnc2c1	-0.3	-2.9	-0.33	-25.7	4.8	-60.7	/
COc1ccc2c(c1)c(=O)cc(-c1ccccc1)n2C	-0.1	11.0*	/	-11.4	3.2	31.2	2.7
COC(=O)Cc1c(C(=O)OC)nnn1-c1ccc(OC(F)(F)F)cc1	-0.2	15.9*	0.48	-16.7	-14.0	-90.9	4.7
CC(=O)N(C)c1ccc(N=Nc2c(C)[nH]n(C(N)=S)c2=O)cc1	-0.1	17.1*	-0.11	-39.9	-4.1	31.2	2.3
